High-throughput results deposited in PubChem by several laboratories.
This is a sample that favours compounds with a hit; in the whole collection about 9.8% have one here.
Lmaj promast – Leishmania major promastigote growth inhibition. Leishmania major promastigotes, resazurin fluorescence viability. inhibition, % at 10 µM. 200,000 compounds, 9% hits. AID 1063; in the data active = inhibition above about 50%;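 also: promastigotes grown with compound for 44 hours at 28 °C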
WT yeast gro inh – growth inhibition of WT yeast, mitochondrial fusion screen; mitochondrial fusion phenotypic screen, WT strain; inhibition, % at 10 µM; 190,000 compounds, 2.1% hits; AID 1362; in the data active = inhibition above about 58%; tested in S. cerevisiae
Rad51 HR inh – Rad51 (human) homologous recombination inhibition; Q06609; hRad51 DNA strand exchange, fluorescence dequenching; inhibition, % at 10 µM; 200,000 compounds, 0.085% hits; AID 1385;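 active = inhibition above 40% at the single screening dose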;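 also: 0% = DMSO control wells and 100% = blanks with heterologous ssDNA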
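Assay system: Human Rad51 nucleoprotein filaments preassembled on unlabelled ssDNA | Reagent: Donor/quencher-labelled 47-bp dsDNA substrate | Doses: One concentration, 10 µM final | Times: 37 °C 15-min filament assembly, 30-min compound preincubation, 15-min exchange | Technique: Fluorescein emission 520 nm, excitation 485 nm | Benchmarks: Plate control and blank wells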
PMI act hi M6P – activators of human phosphomannose isomerase at near-saturating mannose 6-phosphate. activation factor at 20 µM. 190,000 compounds, 0.34% hits. coupled PMI enzyme assay, resazurin fluorescence, 20 min; stronger effect = higher value; 1 = untreated enzyme, 0 = substrate-free blank. P34949;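 active = activation factor of 2 or more at 20 µM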
Target sequence (P34949 whole entry, looked up): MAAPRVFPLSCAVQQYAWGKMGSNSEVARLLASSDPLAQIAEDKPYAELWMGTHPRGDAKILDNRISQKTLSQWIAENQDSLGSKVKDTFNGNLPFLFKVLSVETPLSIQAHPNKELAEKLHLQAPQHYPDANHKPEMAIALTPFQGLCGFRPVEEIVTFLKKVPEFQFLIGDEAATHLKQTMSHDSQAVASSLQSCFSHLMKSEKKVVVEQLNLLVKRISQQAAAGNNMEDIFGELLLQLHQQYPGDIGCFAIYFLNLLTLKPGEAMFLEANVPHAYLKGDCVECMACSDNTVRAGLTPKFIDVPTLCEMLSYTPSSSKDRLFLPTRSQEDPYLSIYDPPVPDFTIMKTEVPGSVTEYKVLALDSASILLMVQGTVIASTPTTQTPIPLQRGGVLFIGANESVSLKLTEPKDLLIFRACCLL
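test system = human PMI in coupled enzyme assay | medium = HEPES-buffered pH 7.4 with magnesium and detergent | also added = 1.0 mM mannose-6-phosphate substrate with 0.22 mM NADP+ | compound = 20 µM single dose | times = 20 min incubation at room temperature | measured by = resorufin fluorescence (Ex 544/Em 590 nm) from resazurin via diaphorase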
Calpain2 inh – calpain II (pig) inhibition. purified calpain II, fluorogenic peptide substrate, 30 min. inhibition, % at 16 µM. 220,000 compounds, 0.37% hits;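 active = inhibition above about 50%, limit read from the data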
PMI act – phosphomannose isomerase (human) activation; P34949; purified human PMI, coupled resazurin fluorescence, 20 min; stronger effect = higher value; 1 = vehicle control, 0 substrate-free wells; activation factor at 20 µM; 190,000 compounds, 0.005% hits;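 active = activation factor of 2 or more at 20 µM, relative to plate controls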
Active calls of the source: *; nt = no result given.

SMILES	Lmaj promast	WT yeast gro inh	Rad51 HR inh	PMI act hi M6P	Calpain2 inh	PMI act
CCOC(=O)c1cc(NC(=O)Nc2ccc(Br)cc2)c(C)nc1C	-8	8	3	0.9	-37	0.9
O=C(CCN1c2ccccc2Sc2ccccc21)Oc1ccccc1	-1	16	11	0.9	0	0.9
Cc1cccc(C)c1OCC(O)CN(Cc1ccccc1O)C1CCCCC1 (centres undefined)	94*	24	2	1	19	1
Cc1c(NC(=S)NC(NC(=O)C(C)C)C(Cl)(Cl)Cl)c(=O)n(-c2ccccc2)n1C (centres undefined)	-5	5	-3	1	-3	1
CCc1nc2c(c(=O)[nH]1)C1(CCCC1)Cc1ccccc1-2	1	0	0	1	-29	1
COc1cc2c(cc1OC)C(c1ccccc1)N(S(C)(=O)=O)CC2 (centres undefined)	-4	-12	-47	0.9	-19	0.9
CCc1ccc(C2C(C#N)=C(N)C(C#N)(C#N)C3=CCC(C(C)(C)C)CC32)cc1 (centres undefined)	96*	49	2	0.5	-45	0.8
CCOc1ccc2nc(SCC(=O)N3c4ccccc4Sc4ccccc43)sc2c1	-1	13	7	0.9	-1	0.9
CCCCN=C(C)c1c(O)c2ccccc2oc1=O	5	17	nt	1	73*	1
Nc1nc(-c2cccc(NS(=O)(=O)c3ccccc3)c2)cs1	59*	4	7	0.9	30	0.9
CCN=C1S/C(=C\c2ccc(OC)c(OCC)c2)C(=O)N1CC	70*	11	2	1	-40	0.8
NC(=O)c1cccc(CC(=O)c2ccccc2)c1	nt	nt	8	nt	-10	nt
Cc1ccc(C(=O)c2cc(C)sc2NC(=O)CN2CCN(C(=O)c3ccco3)CC2)cc1	50*	79*	4	0.8	39	0.9
CCOc1ccc(C2NC(=O)c3sc(=S)n(-c4ccccc4)c3N2)cc1 (centres undefined)	4	-3	nt	2.3*	0	1.7
Cc1ccc(NCc2ccccc2OCc2ccccc2F)cc1	6	20	2	1.1	-36	1
C/C(=N\N1C(=O)c2ccccc2NC1c1ccco1)c1ccccc1O (centres undefined)	90*	-5	20	1.1	9	1.1
C/C(=C\C(=S)Nc1ccccc1)Nc1ccc2ccccc2c1	10	62*	nt	0.4	-24	0.6
COc1cc(CNCc2ccccn2)ccc1OCc1ccc(Cl)c(Cl)c1	100*	72*	-5	1.1	27	1.1
CC1CCN(c2ccc(NC(=O)c3ccccc3[N+](=O)[O-])cc2)CC1	-5	-4	-2	1	6	1
COC(=O)/C(=C\c1cc(OC)c(OC)c(OC)c1)c1nc2ccccc2[nH]1	99*	5	3	0.9	-12	1
N#Cc1nc(COc2ccccc2)oc1N1CCN(c2cccc(Cl)c2)CC1	-7	14	-5	0.9	56*	0.9
O=C(Nc1ccc(Cl)cc1)OCc1cn(-c2ccccc2)nn1	-5	19	5	1.1	33	1.1
COc1ccccc1NS(=O)(=O)c1ccc(C)c(NC(=O)NCCCl)c1	nt	nt	nt	nt	8	nt
O=C(Nc1ccc(Cl)c(Cl)c1)c1ccc(Cn2cc(Cl)cn2)cc1	23	78*	6	0.9	53*	0.8
COc1ccc(-c2cc3ncc(-c4ccccc4)c(N)n3n2)cc1	2	20	13	1	-9	1
O=C(/C=C/c1ccco1)OCC1CCCN2CCCCC12 (centres undefined)	-2	12	-9	nt	28	nt
O=C(CCNC(=O)c1ccccc1)Nc1cccnc1	-5	-4	nt	1	-19	0.9
CCNc1nc(NC(C)C)nc(N(C)C#N)n1	nt	nt	18	nt	-21	nt
CC(NC(=O)CSc1ccccc1C(=O)O)C1CC2CCC1C2 (centres undefined)	-2	16	-4	1.3	7	1.5
Cc1ccc(NC(=O)CNc2ccccc2CN(C)C2CCCCC2)cc1	60*	7	-8	1.1	44	1
